Screens (PubChem)
SUMO HTRF inh – blocks human SUMOylation mediated by UBC9; P63279; HTRF SUMOylation assay, SAE1/SAE2 + UBC9, in vitro; inhibition, % at 35 µM; actives 0.36% (n = 290,000); AID 2006; in the data active = inhibition above about 50%, passing the limit was not always enough
Target sequence (P63279 whole entry, looked up): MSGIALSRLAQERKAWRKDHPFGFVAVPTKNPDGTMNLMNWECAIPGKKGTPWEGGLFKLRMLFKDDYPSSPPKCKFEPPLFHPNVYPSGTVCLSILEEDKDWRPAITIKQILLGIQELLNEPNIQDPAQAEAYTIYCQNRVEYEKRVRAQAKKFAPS
NS3 helicase inh – HCV NS3 helicase inhibition; NS3 helicase DNA unwinding, Cy5 molecular beacon fluorescence; inhibition, % at 10.9 µM; actives 0.56% (n = 290,000); AID 1800;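 active = inhibition above the mean of all tested compounds plus 3 SD, set per campaign, cut at about 35% in these data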;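 also: 0% = DMSO wells and 100% = thioflavine S control wells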
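Measured by: Cy5 fluorescence, 0 and 60 min reads / Assay system: NS3 helicase fragment of HCV / Control set: low DMSO, high thioflavine S at 110 µM / Times: 1 h reaction at 25 °C, ATP-initiated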
IMP-1 inhibitor – inhibitors of Pseudomonas aeruginosa IMP-1 metallo-beta-lactamase; purified IMP-1, nitrocefin hydrolysis, epi-absorbance fluorescence; inhibition, % at 5.6 µM; AID 1556; actives 0.45% (n = 290,000);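 active = inhibition above the mean plus 3 SD of all compounds in the same screening run, cut at about 4.5% in these data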;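 also: 0% = IMP-1 with DMSO and 100% = DMSO wells lacking enzyme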
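System: Purified recombinant IMP-1 metallo-beta-lactamase enzyme | Measured by: Fluorescence quenching readout, ex 480/em 530 nm | Replication: Singlicate | Incubation: 15 min preincubation plus 25 min reaction at 25 °C | Evaluation: Percent inhibition from optical density relative to buffer-blank wells | Benchmarks: DMSO with and without IMP-1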
VIM-2 inh – inhibitors of Pseudomonas aeruginosa VIM-2 metallo-beta-lactamase; actives 0.89% (n = 290,000); purified VIM-2, nitrocefin hydrolysis, epi-absorbance fluorescence; AID 1527; inhibition, % at 5.6 µM;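 active = inhibition above the mean of all tested compounds plus 3 SD, cutoff set per screening run, cut at about 7.5% in these data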;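 also: red hydrolysis product quenches plate fluorescence so inhibitors raise well fluorescence; 0% = enzyme with DMSO and 100% = DMSO without enzyme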
DNA FID counter-1 – fluorescent intercalator displacement, NS3 helicase counter-screen; DNA fluorescent intercalator displacement, fluorescence; actives 0.17% (n = 290,000); AID 1845; inhibition, % at 7.9 µM;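 also: 0% = vehicle and 100% = reference compound; higher means more ethidium bromide displaced from hairpin DNA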
NS3 hel confirm – confirmation of Hepatitis C virus NS3 helicase inhibitors | NS3 helicase DNA unwinding, Cy5 molecular beacon fluorescence | shares compounds with NS3 helicase inh | actives 31% (n = 1,600) | inhibition, % at 10.9 µM;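 active = inhibition above the mean of all tested compounds plus 3 SD, cutoff set per campaign, cut at about 36% in these data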
DNA FID counter-2 – counter-screen for HCV NS3 helicase inhibitors: DNA intercalator displacement. shares compounds with NS3 helicase inh. DNA fluorescent intercalator displacement, fluorescence. inhibition, % at 7.9 µM. actives 4% (n = 1,600). AID 1945;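 also: 0% = vehicle and 100% = reference compound; higher means more displacement of ethidium bromide from the DNA hairpin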
An asterisk follows results filed as active. A selection: hits, their analogues and other compounds. The true share with any hit is near 2.1%. Rule as the data show it, unless noted: active = inhibition above about 37%; inactive = the rest.

What do the screens show for `COc1cc(NS(=O)(=O)c2ccc(NC(=S)NC(=O)c3ccc(F)cc3)cc2)nc(OC)n1`?
SUMO HTRF inh: -4; NS3 helicase inh: 40*; IMP-1 inhibitor: 1; VIM-2 inh: -1; DNA FID counter-1: -34; NS3 hel confirm: 27; DNA FID counter-2: -13

How did CC(=O)Nc1ccc(S(=O)(=O)NNC(=O)COc2ccc(Cl)cc2Cl)cc1 do in these assays?
SUMO HTRF inh: 6; NS3 helicase inh: 37*; IMP-1 inhibitor: -3; VIM-2 inh: -3; DNA FID counter-1: -4; NS3 hel confirm: 11; DNA FID counter-2: 4

Results for COc1ccc(-c2cc(C(=O)OCc3ccccn3)c3ccccc3n2)cc1 ?
SUMO HTRF inh: 23; NS3 helicase inh: -21; IMP-1 inhibitor: 0; VIM-2 inh: -1; DNA FID counter-1: -7

What do the screens show for `CCc1ccc(-n2c(SCC(=O)N3Cc4ccccc4CC3C(=O)O)nnc2-c2ccncc2)cc1` (stereo not given)?
SUMO HTRF inh: 4; NS3 helicase inh: 42*; IMP-1 inhibitor: 0; VIM-2 inh: 1; DNA FID counter-1: -48; NS3 hel confirm: -26; DNA FID counter-2: -24

Results for COc1ccc(CCNC(=O)Cn2nnc(C(=O)Nc3cc(C)ccc3C)c2N)cc1OC ?
SUMO HTRF inh: 7; NS3 helicase inh: -2; IMP-1 inhibitor: -2; VIM-2 inh: -5; DNA FID counter-1: -34

What do the screens show for `Cc1ccc(N2C(=O)CC(N(O)C3CC(=O)N(c4ccc(C)cc4)C3=O)C2=O)cc1` (stereo not given)?
SUMO HTRF inh: -9; NS3 helicase inh: 38*; IMP-1 inhibitor: -2; VIM-2 inh: -2; DNA FID counter-1: -30; NS3 hel confirm: -14; DNA FID counter-2: -12

What do the screens show for `O=C1C(=O)N(CCCn2ccnc2)C(c2ccccn2)/C1=C(/O)c1ccccc1` (stereo not given)?
SUMO HTRF inh: 18

How did Cc1nnc(Cn2cnc3c2c(=O)n(C)c(=O)n3C)o1 do in these assays?
SUMO HTRF inh: 13; NS3 helicase inh: 39*; IMP-1 inhibitor: 0; VIM-2 inh: 1; DNA FID counter-1: -4; NS3 hel confirm: -9; DNA FID counter-2: 4

What do the screens show for `O=C(O)c1cc([N+](=O)[O-])cc([N+](=O)[O-])c1N1CCN(c2cccc(C(F)(F)F)c2)CC1`?
SUMO HTRF inh: -4; NS3 helicase inh: 42*; IMP-1 inhibitor: -2; VIM-2 inh: -2; DNA FID counter-1: -3; NS3 hel confirm: 55*; DNA FID counter-2: -17

How did Cc1cc(C)c(C(=O)CSc2nnc(-c3ccccc3Br)o2)cc1C do in these assays?
SUMO HTRF inh: -42; NS3 helicase inh: 39*; IMP-1 inhibitor: -4; VIM-2 inh: -3; DNA FID counter-1: -8; NS3 hel confirm: 0; DNA FID counter-2: 3

Results for O=C(Nc1cc(S(=O)(=O)N2CCCCC2)ccc1Oc1ccccc1)C1=COCCO1 ?
SUMO HTRF inh: 15; NS3 helicase inh: -6; IMP-1 inhibitor: -1; VIM-2 inh: -1; DNA FID counter-1: -35

How did CCCn1c(SCC(=O)NC2CCCC2)nnc1-c1cccnc1 do in these assays?
SUMO HTRF inh: -22; NS3 helicase inh: 2; IMP-1 inhibitor: -3; VIM-2 inh: -2; DNA FID counter-1: -7

Results for CN1C(=O)c2cccc3c(Cl)ccc(c23)C1=O ?
SUMO HTRF inh: 21; NS3 helicase inh: 7; IMP-1 inhibitor: 0; VIM-2 inh: 0; DNA FID counter-1: 5

How did COc1ccccc1N1CCN(C2CCN(S(=O)(=O)c3ccc(NC(C)=O)cc3)CC2)CC1 do in these assays?
SUMO HTRF inh: 24; NS3 helicase inh: -10; IMP-1 inhibitor: -3; VIM-2 inh: -2; DNA FID counter-1: 1

How did COc1cccc(-c2cc3nc4c(c(N5CCC6(CC5)OCCO6)n3n2)CCC4)c1 do in these assays?
SUMO HTRF inh: -4; NS3 helicase inh: -13; IMP-1 inhibitor: -6; VIM-2 inh: -3; DNA FID counter-1: -22

How did COc1ccc(CN(CC(=O)NC2CCCC2)C(=O)CCC(=O)Nc2nc(C)cs2)cc1 do in these assays?
SUMO HTRF inh: -2; NS3 helicase inh: 3; IMP-1 inhibitor: -4; VIM-2 inh: -3; DNA FID counter-1: -32

Results for Fc1cccc(F)c1/C=C/c1ccc2ccccc2n1 ?
SUMO HTRF inh: 8; NS3 helicase inh: 9; IMP-1 inhibitor: -3; VIM-2 inh: -3; DNA FID counter-1: -11

Results for O=c1cc(-c2ccc(F)cc2)oc2ccccc12 ?
NS3 helicase inh: 8; IMP-1 inhibitor: -3; VIM-2 inh: -2; DNA FID counter-1: -11

Results for CCSc1nnc(NC(=O)CCCOc2ccc(C)cc2)s1 ?
SUMO HTRF inh: -60; NS3 helicase inh: 0; IMP-1 inhibitor: -2; VIM-2 inh: 0; DNA FID counter-1: -4

What do the screens show for `COc1ccc(-c2nnc(-c3cccnc3)o2)cc1OC`?
SUMO HTRF inh: 17; NS3 helicase inh: 0; IMP-1 inhibitor: -2; VIM-2 inh: 5; DNA FID counter-1: -5

What do the screens show for `COc1ccc(CNCc2cc3c(cc2[N+](=O)[O-])OCO3)cc1`?
SUMO HTRF inh: 4; NS3 helicase inh: 40*; IMP-1 inhibitor: -2; VIM-2 inh: 1; DNA FID counter-1: 0; NS3 hel confirm: -13; DNA FID counter-2: 11

What do the screens show for `Cc1cc(C(=O)Cn2ncc(Cl)c(Cl)c2=O)c(C)n1CC(F)(F)F`?
SUMO HTRF inh: 3; NS3 helicase inh: 57*; IMP-1 inhibitor: -2; VIM-2 inh: 1; DNA FID counter-1: -32; NS3 hel confirm: -12; DNA FID counter-2: -13

Results for COc1ccc(S(=O)(=O)/N=C2/NC(=O)/C(=C\c3ccco3)S2)cc1 ?
SUMO HTRF inh: 64; NS3 helicase inh: 37*; IMP-1 inhibitor: -2; VIM-2 inh: -1; DNA FID counter-1: -23; NS3 hel confirm: 60*; DNA FID counter-2: 6

Results for Cc1ccc(N(C(=O)c2csnn2)C(C(=O)NC2CCCC2)c2ccncc2)c(C)c1 (stereo not given) ?
SUMO HTRF inh: 1; NS3 helicase inh: 39*; IMP-1 inhibitor: 1; VIM-2 inh: 1; DNA FID counter-1: -22; NS3 hel confirm: -7; DNA FID counter-2: -8

What do the screens show for `Nc1ccc(C(CC(=O)O)n2cccc2)cc1` (stereo not given)?
SUMO HTRF inh: 3; NS3 helicase inh: 52*; IMP-1 inhibitor: -5; VIM-2 inh: -1; DNA FID counter-1: -25; NS3 hel confirm: -28; DNA FID counter-2: 6
